Data as given in ChEMBL document CHEMBL4350992, “Identification of Diketopiperazine-Containing 2-Anilinobenzamides as Potent Sirtuin 2 (SIRT2)-Selective Inhibitors Targeting the "Selectivity Pocket", Substrate-Binding Site, and NAD+-Binding Site” (J Med Chem, 2019).
The source made the active and inactive calls. The calls are words filed in the database; no cut-off is given here.

Columns and labels:
[1] = biological target: T1, NAD-dependent protein deacetylase sirtuin-1 (Homo sapiens) (UniProt Q96EB6); experiment: Inhibition of human N-terminal His-tagged SIRT1 expressed in Escherichia coli at 50 uM using p53 (Arg-His-Lys-Lys(Ac)) (379 to 382 residues) as substrate incubated for 3 hrs measured up to 30 mins by fluorescence assay relative to control
T1 sequence (whole entry): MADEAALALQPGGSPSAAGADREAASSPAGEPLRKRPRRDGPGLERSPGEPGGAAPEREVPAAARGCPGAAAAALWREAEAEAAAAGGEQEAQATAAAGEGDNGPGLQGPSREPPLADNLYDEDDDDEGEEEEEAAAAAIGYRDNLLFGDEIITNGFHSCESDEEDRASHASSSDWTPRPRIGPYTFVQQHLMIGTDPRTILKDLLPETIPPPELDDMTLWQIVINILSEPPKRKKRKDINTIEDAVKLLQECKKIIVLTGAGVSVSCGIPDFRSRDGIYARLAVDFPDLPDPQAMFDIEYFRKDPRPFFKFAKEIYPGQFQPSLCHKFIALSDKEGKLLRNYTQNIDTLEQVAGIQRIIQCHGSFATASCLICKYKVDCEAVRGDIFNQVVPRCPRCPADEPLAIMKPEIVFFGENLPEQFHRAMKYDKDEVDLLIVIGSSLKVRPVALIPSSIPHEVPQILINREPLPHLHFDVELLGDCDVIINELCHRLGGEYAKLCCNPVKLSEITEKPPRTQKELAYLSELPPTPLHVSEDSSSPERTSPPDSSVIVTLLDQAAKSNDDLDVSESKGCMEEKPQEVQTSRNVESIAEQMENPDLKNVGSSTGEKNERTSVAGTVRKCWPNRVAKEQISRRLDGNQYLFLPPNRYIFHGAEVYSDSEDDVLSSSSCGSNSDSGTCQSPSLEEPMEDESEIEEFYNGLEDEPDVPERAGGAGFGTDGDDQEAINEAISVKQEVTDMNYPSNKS

[2] = biological target: T2, NAD-dependent protein deacetylase sirtuin-2 (Homo sapiens) (UniProt Q8IXJ6); experiment: Inhibition of human N-terminal His-tagged SIRT2 expressed in Escherichia coli at 1 uM using p53 (Gln-Pro-Lys-Lys(Ac)) (317 to 320 residues) as substrate incubated for 3 hrs measured up to 30 mins by fluorescence assay relative to control
T2 sequence (whole entry): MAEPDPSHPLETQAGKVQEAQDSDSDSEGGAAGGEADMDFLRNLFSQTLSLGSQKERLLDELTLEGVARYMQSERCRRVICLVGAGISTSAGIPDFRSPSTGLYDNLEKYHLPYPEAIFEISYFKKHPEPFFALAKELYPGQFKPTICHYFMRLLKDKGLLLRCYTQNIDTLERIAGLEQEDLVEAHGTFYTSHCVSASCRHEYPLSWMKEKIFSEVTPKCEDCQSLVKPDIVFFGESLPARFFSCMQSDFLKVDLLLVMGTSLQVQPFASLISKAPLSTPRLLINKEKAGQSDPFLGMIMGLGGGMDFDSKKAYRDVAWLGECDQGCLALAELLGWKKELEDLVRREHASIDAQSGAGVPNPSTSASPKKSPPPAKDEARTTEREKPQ

[3] = biological target: T3, NAD-dependent protein deacetylase sirtuin-1 (Homo sapiens, UniProt Q96EB6); experiment: Inhibition of human N-terminal His-tagged SIRT1 expressed in Escherichia coli using p53 (Arg-His-Lys-Lys(Ac)) (379 to 382 residues) as substrate incubated for 3 hrs measured up to 30 mins by fluorescence assay
T3 sequence (Q96EB6 whole entry): T1 sequence (whole entry)

[4] = biological target: T4, NAD-dependent protein deacetylase sirtuin-2 (Homo sapiens, UniProt Q8IXJ6); experiment: Inhibition of human N-terminal His-tagged SIRT2 expressed in Escherichia coli using p53 (Gln-Pro-Lys-Lys(Ac)) (317 to 320 residues) as substrate incubated for 3 hrs measured up to 30 mins by fluorescence assay
T4 sequence (Q8IXJ6 whole entry): T2 sequence (whole entry)

[5] = biological target: NAD-dependent protein deacylase sirtuin-5, mitochondrial (Homo sapiens) (UniProt Q9NXA8); experiment: Inhibition of human N-terminal His-tagged SIRT5 (37 to 310 residues) expressed in Escherichia coli at 100 uM using flour de lys succinyl as substrate incubated for 3 hrs measured up to 30 mins by fluorescence assay relative to control
NAD-dependent protein deacylase sirtuin-5, mitochondrial (Homo sapiens), sequence (Q9NXA8 37-310 limits assumed): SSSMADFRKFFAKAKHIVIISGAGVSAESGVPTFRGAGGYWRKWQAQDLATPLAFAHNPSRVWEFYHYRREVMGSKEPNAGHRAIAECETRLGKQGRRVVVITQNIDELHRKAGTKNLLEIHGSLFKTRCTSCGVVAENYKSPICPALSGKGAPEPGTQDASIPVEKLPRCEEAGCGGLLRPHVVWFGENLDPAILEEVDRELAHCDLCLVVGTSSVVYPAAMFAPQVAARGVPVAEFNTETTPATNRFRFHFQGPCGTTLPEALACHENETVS

[6] = biological target: Histone deacetylase (Homo sapiens) (UniProt Q13547+O15379+Q9UBN7+Q92769+Q9UQL6+Q8WUI4+Q9BY41+Q96DB2+P56524+Q9UKV0+Q969S8); experiment: Inhibition of HDAC in human HeLa cell nuclear extract at 2.5 to 100 uM using fluor de lys as substrate by fluorescence assay; type: cell-free
[7] = biological target: Lysine-specific demethylase 5A (Homo sapiens) (UniProt P29375); experiment: Inhibition of human C-terminal FLAG-tagged KDM5A (1 to 1090 residues) expressed in baculovirus infected Sf9 insect cells at 2.5 to 100 uM using H3(1-21)K4(Me3)-GGK(Biotin)/2-OG as substrate measured after 1 hr by Alphalisa assay
Lysine-specific demethylase 5A (Homo sapiens), sequence (P29375 whole entry, the tested form may be a part): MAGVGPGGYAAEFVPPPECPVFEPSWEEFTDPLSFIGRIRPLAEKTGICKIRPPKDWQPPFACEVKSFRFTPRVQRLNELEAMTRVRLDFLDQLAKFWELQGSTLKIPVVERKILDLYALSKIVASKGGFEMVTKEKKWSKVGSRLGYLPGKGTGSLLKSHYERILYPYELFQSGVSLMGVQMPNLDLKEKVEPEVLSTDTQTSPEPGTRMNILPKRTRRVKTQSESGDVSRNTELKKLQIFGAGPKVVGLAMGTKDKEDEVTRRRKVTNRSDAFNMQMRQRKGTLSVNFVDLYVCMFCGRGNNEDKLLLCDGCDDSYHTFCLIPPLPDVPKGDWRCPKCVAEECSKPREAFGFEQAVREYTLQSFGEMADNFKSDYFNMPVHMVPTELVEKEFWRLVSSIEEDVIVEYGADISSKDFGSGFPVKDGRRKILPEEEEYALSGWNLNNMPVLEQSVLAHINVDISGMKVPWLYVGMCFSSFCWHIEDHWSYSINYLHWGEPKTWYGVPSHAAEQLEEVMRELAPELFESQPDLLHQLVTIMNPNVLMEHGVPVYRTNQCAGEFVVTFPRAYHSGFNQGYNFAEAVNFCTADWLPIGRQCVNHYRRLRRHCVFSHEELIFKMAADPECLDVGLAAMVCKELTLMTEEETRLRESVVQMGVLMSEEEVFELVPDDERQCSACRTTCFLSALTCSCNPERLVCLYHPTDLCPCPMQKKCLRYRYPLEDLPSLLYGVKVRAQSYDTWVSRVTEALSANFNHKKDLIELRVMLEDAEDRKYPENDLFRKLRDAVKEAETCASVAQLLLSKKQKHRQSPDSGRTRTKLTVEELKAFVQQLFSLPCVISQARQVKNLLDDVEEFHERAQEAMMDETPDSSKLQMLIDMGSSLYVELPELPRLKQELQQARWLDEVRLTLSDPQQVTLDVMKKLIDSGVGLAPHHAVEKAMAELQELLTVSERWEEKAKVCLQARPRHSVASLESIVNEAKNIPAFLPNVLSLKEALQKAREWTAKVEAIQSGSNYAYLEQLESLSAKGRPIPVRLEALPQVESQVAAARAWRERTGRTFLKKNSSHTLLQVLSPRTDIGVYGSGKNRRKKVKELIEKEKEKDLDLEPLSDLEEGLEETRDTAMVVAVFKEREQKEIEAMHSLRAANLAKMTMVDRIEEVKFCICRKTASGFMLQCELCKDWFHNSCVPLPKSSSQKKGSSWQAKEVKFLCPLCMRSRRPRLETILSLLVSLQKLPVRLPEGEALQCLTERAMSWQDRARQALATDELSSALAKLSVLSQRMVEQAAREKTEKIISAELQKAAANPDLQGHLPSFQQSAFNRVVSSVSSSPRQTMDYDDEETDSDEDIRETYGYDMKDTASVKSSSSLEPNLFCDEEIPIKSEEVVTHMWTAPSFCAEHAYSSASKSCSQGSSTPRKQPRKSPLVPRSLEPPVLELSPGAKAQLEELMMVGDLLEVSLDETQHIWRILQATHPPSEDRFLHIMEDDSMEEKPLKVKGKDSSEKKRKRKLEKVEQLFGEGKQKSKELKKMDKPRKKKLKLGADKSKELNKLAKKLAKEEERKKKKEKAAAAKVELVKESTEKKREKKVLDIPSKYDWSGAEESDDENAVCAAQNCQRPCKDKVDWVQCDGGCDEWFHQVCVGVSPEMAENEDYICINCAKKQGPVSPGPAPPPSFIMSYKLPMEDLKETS

[8] = biological target: T4, NAD-dependent protein deacetylase sirtuin-2; experiment: Inhibition of human N-terminal His-tagged SIRT2 expressed in Escherichia coli using p53 (Gln-Pro-Lys-Lys(Ac)) (317 to 320 residues) as substrate incubated for 3 hrs measured up to 30 mins in presence of NAD+ by fluorescence-based Michaelis-Menten plot analysis; conditions: in the assay text read “incubated for 45 mins” for “incubated for 3 hrs”
Procedure, shortened: (§1)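 The Fluor de Lys SIRT2 assay was run with reaction time shortened to 45 min. The acetylated substrate concentration was varied at saturating NAD⁺. Inhibitor was tested at 0, 0.1, 0.4, 0.6 and 1 µM, or at 0, 0.02, 0.06, 0.1 and 0.4 µM. Ki was derived from Michaelis–Menten and Lineweaver–Burk plots.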

[9] = biological target: T2, NAD-dependent protein deacetylase sirtuin-2 (Homo sapiens); experiment: Competitive inhibition of human N-terminal His-tagged SIRT2 expressed in Escherichia coli up to uM using varying levels of p53 (Gln-Pro-Lys-Lys(Ac)) (317 to 320 residues) as substrate incubated for 3 hrs measured up to 30 mins in presence of NAD+ by Lineweaver-burk plot analysis; conditions: in the assay text read “incubated for 45 mins” for “incubated for 3 hrs”; procedure, shortened: as §1
[10] = biological target: T2, NAD-dependent protein deacetylase sirtuin-2 (Homo sapiens); experiment: Binding affinity to recombinant human full-length N-terminal His-tagged SIRT2 expressed in baculovirus infected Sf9 insect cells assessed as ADP ribose-compound complex formation measured after 5 mins in presence of NAD+ by MALDI-TOF analysis
Procedure, shortened: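 Recombinant SIRT2 at 1.9 µM, 500 µM NAD⁺ and 1 mM compound were reacted for 5 min at 37°C in 40 mM sodium phosphate pH 7.0 with 240 mM NaCl, 120 mM imidazole, 0.2 mM DTT, 20% glycerol and 2% DMSO. Controls lacked compound, NAD⁺ or enzyme. Mixtures were diluted, desalted on C18 tips and analysed by MALDI-TOF in reflectron negative-ion mode with α-cyano-4-hydroxycinnamic acid matrix.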

MCF7 [11] = experiment: Growth inhibition of human MCF7 cells at 30 uM measured after 72 hrs by AlamarBlue assay relative to control; type: functional; conditions: MCF7, 72 h, read-out: GI
Procedure, shortened: (§2)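 MCF-7 cells in DMEM with 10% FBS were seeded at 1×10³ cells/well. After 24 h at 37°C, 5% CO₂, compound in medium was added at varying concentrations for 72 h. AlamarBlue was then added for 3 h and fluorescence read (ex 540/em 590 nm). Percent growth was calculated from the readings, and GI50 from the dose response. Three independent determinations.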

MCF7 [12] = experiment: Growth inhibition of human MCF7 cells measured after 72 hrs by AlamarBlue assay; type: functional; procedure, shortened: as §2
N2a [13] = experiment: Induction of neurite outgrowth in mouse Neuro2a cells assessed as differentiated cells at 2 uM measured after 24 hrs by microscopic analysis (reference value: 2.53 +/- 0.76%); type: functional
Procedure, shortened: (§3)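 N2a cells were plated at 1×10⁴ cells/mL in DMEM with 10% FBS, then switched to DMEM with 2% FBS for differentiation. Compound was added for 24 or 48 h and morphology scored by microscopy. A cell counted as differentiated if it had ≥1 neurite longer than twice the soma diameter; ≥100 cells were counted per condition. Triplicate experiments, mean ± SD, one-way ANOVA with Dunnett's test.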

N2a [14] = experiment: Induction of neurite outgrowth in mouse Neuro2a cells assessed as differentiated cells at 2 uM measured after 48 hrs by microscopic analysis (reference value: 4.18 +/- 1.67%); type: functional; procedure, shortened: as §3
[15] = biological target: T2, NAD-dependent protein deacetylase sirtuin-2 (Homo sapiens); experiment: Inhibition of human N-terminal His-tagged SIRT2 expressed in Escherichia coli at 10 uM using p53 (Gln-Pro-Lys-Lys(Ac)) (317 to 320 residues) as substrate incubated for 3 hrs measured up to 30 mins by fluorescence assay relative to control
[16] = biological target: T1, NAD-dependent protein deacetylase sirtuin-1 (Homo sapiens); experiment: Inhibition of human N-terminal His-tagged SIRT1 expressed in Escherichia coli at 100 uM using p53 (Arg-His-Lys-Lys(Ac)) (379 to 382 residues) as substrate incubated for 3 hrs measured up to 30 mins by fluorescence assay relative to control
[17] = biological target: T5, NAD-dependent protein deacetylase sirtuin-3, mitochondrial (Homo sapiens) (UniProt Q9NTG7); experiment: Inhibition of human N-terminal His-tagged SIRT3 (102 to 399 residues) expressed in Escherichia coli at 100 uM using p53 (Gln-Pro-Lys-Lys(Ac)) (317 to 320 residues) as substrate incubated for 3 hrs measured up to 30 mins by fluorescence assay relative to control
T5 sequence (whole entry): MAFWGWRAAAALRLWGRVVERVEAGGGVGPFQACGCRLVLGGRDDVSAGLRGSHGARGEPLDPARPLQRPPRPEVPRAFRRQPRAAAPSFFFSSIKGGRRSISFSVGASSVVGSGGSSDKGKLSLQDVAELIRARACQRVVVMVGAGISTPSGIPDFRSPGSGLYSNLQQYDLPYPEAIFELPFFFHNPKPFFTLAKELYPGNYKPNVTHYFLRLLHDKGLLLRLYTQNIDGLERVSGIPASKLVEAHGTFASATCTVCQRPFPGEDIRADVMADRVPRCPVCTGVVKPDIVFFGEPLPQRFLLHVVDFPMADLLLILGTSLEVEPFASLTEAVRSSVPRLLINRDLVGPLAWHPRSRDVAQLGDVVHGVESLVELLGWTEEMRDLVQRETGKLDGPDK

N2a [18] = experiment: Induction of neurite outgrowth in mouse Neuro2a cells at 0.2 to 2 uM measured after 24 to 48 hrs by microscopic analysis; type: functional, cell-based; procedure, shortened: as §3
[19] = Solubility of the compound in buffer/DMSO at 100 uM; type: physicochemical
[20] = biological target: T5, NAD-dependent protein deacetylase sirtuin-3, mitochondrial (Homo sapiens); experiment: Inhibition of human N-terminal His-tagged SIRT3 (102 to 399 residues) expressed in Escherichia coli at 50 uM using p53 (Gln-Pro-Lys-Lys(Ac)) (317 to 320 residues) as substrate incubated for 3 hrs measured up to 30 mins by fluorescence assay relative to control

Structure (SMILES) | inhibition [1] | inhibition [2] | IC50 [4] | inhibition [5] | Ki [8] | inhibition [9] | inhibition of growth at 30 µM (MCF7 [11]) | inhibition [15] | inhibition [16] | inhibition [17] | other results
O=C1CNC(=O)[C@H](CCCCNC(=S)CNC(=O)c2ccccc2Nc2cccc(OCCc3ccccc3)c2)N1 | 41% | 73% | 310 nM | 0% | 68 nM | Active | 96% | – | – | – | IC50 [3]: 77.4 µM; inhibition [6]: inactive; inhibition [7]: inactive; Activity [10]: Active; growth inhibition (GI) (MCF7 [12]): Dose-dependent effect; GI50 (MCF7 [12]; MCF7, 72 h): 11.5 µM; Activity (N2a [13]): 4.54%; Activity (N2a [14]): 12.27%
O=C(CNC(=O)c1ccccc1Nc1cccc(OCCc2ccccc2)c1)NCCCC[C@@H]1NC(=O)CNC1=O | 9% | 59% | 600 nM | 2% | 470 nM | Active | 40% | 92% | 13% | 17% | Activity (N2a [18]): inactive
C[C@H](NC(=O)[C@H](CCCCNC(=O)CNC(=O)c1ccccc1Nc1cccc(OCCc2ccccc2)c1)NC(=O)OCc1ccccc1)C(N)=O | – | – | – | 6% | – | – | – | – | 51% | 61% | solubility [19]: Insoluble
Cc1cc(C)nc(SCC(=O)Nc2cccc(Nc3ccccc3C(N)=O)c2)n1 | 16% | 47% | 1180 nM | 16% | – | – | – | 93% | 28% | 80% | inhibition [20]: 63%
